Data from ChEMBL document CHEMBL1139237, “Identification of inhibitors of N5-carboxyaminoimidazole ribonucleotide synthetase by high-throughput screening” (Bioorg Med Chem, 2009).
The source made the active and inactive calls. The rule behind the calls is not given here.

How the values were obtained:
[1] = Inhibition of Escherichia coli N5-CAIR synthetase by phosphate assay
Method in brief: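 E. coli enzyme in 50 mM HEPES pH 7.5, 20 mM KCl, 6.0 mM MgCl2, 100 μM ATP, diluted saturated NaHCO3. Compound at eight concentrations, 0.78–100 μM, with 50 μM AIR added, run 5 min at room temperature. Quenched with malachite green reagent, A600 read after at least 15 min. IC50 taken from Hill fit between enzyme + AIR and no-AIR controls.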

[2] = target: T1, Bifunctional phosphoribosylaminoimidazole carboxylase/phosphoribosylaminoimidazole succinocarboxamide synthetase (Homo sapiens) (UniProt P22234); assay: Inhibition of human AIR carboxylase: SAICAR synthetase at 200 uM by coupled assay
T1 sequence (whole entry): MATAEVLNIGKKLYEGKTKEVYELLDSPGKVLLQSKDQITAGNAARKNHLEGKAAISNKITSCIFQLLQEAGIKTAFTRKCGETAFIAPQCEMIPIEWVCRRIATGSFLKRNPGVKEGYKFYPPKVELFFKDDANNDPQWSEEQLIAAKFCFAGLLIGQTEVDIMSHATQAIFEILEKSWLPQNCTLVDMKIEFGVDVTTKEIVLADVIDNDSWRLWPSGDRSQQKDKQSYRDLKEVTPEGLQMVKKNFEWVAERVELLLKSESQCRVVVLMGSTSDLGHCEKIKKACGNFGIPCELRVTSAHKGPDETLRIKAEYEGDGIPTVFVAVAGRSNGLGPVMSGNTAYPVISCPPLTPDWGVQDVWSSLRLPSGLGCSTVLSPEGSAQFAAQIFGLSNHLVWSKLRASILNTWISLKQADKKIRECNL
Method in brief: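 Human bifunctional AIR carboxylase:SAICAR synthetase (>95% pure by SDS-PAGE); both activities measured together by coupled assay, as described for the chicken enzyme; compounds at 200 μM.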

[3] = Inhibition of Escherichia coli N5-CAIR synthetase using variable amount of ATP and fixed aminoimidazole ribonucleotide by ATPase assay
Method in brief: (§1)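 PK/LDH-coupled assay at 37 °C in HEPES pH 7.5, KCl, MgCl2, 0.2 mM NADH, 2.0 mM PEP, 1.0 mM NaHCO3. AIR fixed at 100 μM and ATP varied 5–250 μM. Inhibitor at 0–50 μM added with AIR to start the reaction. NADH loss followed at 340 nm, initial velocity over the first 2 min. Mode from Lineweaver-Burk plots, Ki from slope replots.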

[4] = Inhibition of Escherichia coli N5-CAIR synthetase using variable amount of aminoimidazole ribonucleotide and fixed ATP by ATPase assay
Method in brief: as §1, with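 “NaHCO3. ATP” for “NaHCO3. AIR”, “at 1.1 mM” for “at 100 μM”, “and AIR” for “and ATP”, “loss read” for “loss followed”, “initial rate” for “initial velocity”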

[5] = Chemical stability in aqueous solution assessed as compound decomposition after 30 mins; assay type: physicochemical; settings: buffer, 0.5 h
[6] = Inhibition of Escherichia coli N5-CAIR synthetase using variable amounts of 5-aminoimidazole ribonucleotide or ATP by ATPase assay
Method in brief: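 E. coli enzyme (168 ng) in 1 mL cuvette, 50 mM HEPES pH 7.5, 20 mM KCl, 6.0 mM MgCl2, 1.0 mM NaHCO3, PK/LDH coupling (0.2 mM NADH, 2.0 mM PEP, 4 U PK, 17 U LDH). Preincubated with ATP 3 min at 37 °C. ATP fixed 1.1 mM with AIR 5–250 μM, or AIR fixed 100 μM with ATP 5–250 μM. Start with AIR plus inhibitor (0–50 μM); A340 read at 37 °C.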

[7] = Chemical stability in aqueous solution assessed as compound decomposition after 45 mins; assay type: physicochemical; settings: buffer, 0.75 h

Structure (SMILES) | IC50 [1] | also measured
O=C1Nc2ccc(OC(F)(F)F)cc2C1=O | 19 µM | –
O=C(NC1(O)C(=O)c2ccccc2C1=O)c1cccc2c1-c1ccccc1C2=O | 8.7 µM | –
CCOC(=O)C1CCN(CN2C(=O)C(=O)c3ccccc32)CC1 | 22 µM | –
CCN(CC)C(=O)CN1C(=O)C(=O)c2ccccc21 | 10.5 µM | Activity [2]: inactive; Ki [3]: 40 µM; Ki [4]: 29 µM
COc1cscc1C(=O)NC1(O)C(=O)c2ccccc2C1=O | 17 µM | –
CCOC(=O)c1noc(C)c1-c1csc(CS(=O)(=O)c2ccc(Cl)cc2)n1 | 10 µM | Activity [2]: inactive; Ki [3]: 43 µM; Ki [4]: 62 µM
O=C1C(=O)N(CN2CCOCC2)c2ccc(Br)cc21 | 23 µM | –
O=C1C(=O)N(CN2CCN(CN3C(=O)C(=O)c4ccccc43)C2)c2ccccc21 | 69 µM | –
CN1CCN(CN2C(=O)C(=O)c3ccccc32)CC1 | 37 µM | –
Cc1nonc1NC1(O)C(=O)c2ccccc2C1=O | 2.3 µM | Stability [5]: Unstable; Ki [6]: Not Active
COc1cc(C(F)(F)F)c(C(=O)NC2(O)C(=O)c3ccccc3C2=O)cn1 | 17 µM | –
Cc1cc2nc3c(=O)[nH]c(=O)nc-3n(C[C@H](O)[C@H](O)[C@H](O)CO)c2cc1C | 20 µM | Activity [2]: inactive; Ki [3]: 122 µM; Ki [4]: 81 µM
Cc1nc(NC2(O)C(=O)c3ccccc3C2=O)cs1 | 5.6 µM | Stability [7]: Unstable; Ki [6]: Not Active
Cc1cc(NC2(O)C(=O)c3ccccc3C2=O)n(C)n1 | 7.8 µM | –
